Data published in ChEMBL document CHEMBL2062460, “Disubstituted thiourea derivatives and their activity on CNS: synthesis and biological evaluation” (Eur J Med Chem, 2012).
Values after ≈ are worked out from the molar mass of the structure shown. Active and inactive are the calls of the source. The rule behind the calls is not given here.

How the values were obtained:
[1] = tested on: Bacillus subtilis; assay: Antibacterial activity against Bacillus subtilis ATCC 6633 at 400 ug/disc after 18 hrs by disc diffusion method; format: functional; conditions: ATCC 6633, 18 h, read-out: DIZ
Procedure, shortened: (§1)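 Disc diffusion per CLSI on Mueller–Hinton II agar; 9 mm paper discs loaded from methanol or DMSO solutions to 400 µg per disc, dried; growth inhibition zone diameter read after 18 h at 35 °C.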

[2] = tested on: Staphylococcus aureus; assay: Antibacterial activity against methicillin-susceptible Staphylococcus aureus clinical isolate 267/08 after 18 hrs by twofold serial agar dilution technique; format: functional; conditions: clinical isolate 267/08, 18 h
Procedure, shortened: (§2)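 Clinical isolates came from patients in Warsaw Medical University Hospitals and were classed as methicillin-susceptible or -resistant. MIC was determined by twofold serial agar dilution on Mueller–Hinton II agar (CLSI), 3.125–400 µg/mL in agar, with compounds in methanol or DMSO. Inoculum was 10^4 CFU/mL and plates were read after 18 h at 35 °C.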

[3] = tested on: Candida parapsilosis; assay: Antifungal activity against Candida parapsilosis ATCC 22019 at 400 ug/disc after 18 hrs by disc diffusion method; format: functional, organism-based
Procedure, shortened: (§3)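 Yeasts tested by disc diffusion (CLSI) on RPMI agar with 2% glucose; 9 mm paper discs bearing 400 µg compound from methanol or DMSO solution; inhibition zone diameter read after 18 h at 35 °C.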

[4] = tested on: Staphylococcus aureus; assay: Antibacterial activity against methicillin-resistant Staphylococcus aureus clinical isolate 275/08 after 18 hrs by twofold serial agar dilution technique; format: functional; conditions: clinical isolate 275/08, 18 h; procedure, shortened: as §2
[5] = tested on: Staphylococcus epidermidis; assay: Antibacterial activity against methicillin-resistant Staphylococcus epidermidis clinical isolate 341/09 after 18 hrs by twofold serial agar dilution technique; format: functional; conditions: clinical isolate 341/09, 18 h; procedure, shortened: as §2
[6] = tested on: Escherichia coli; assay: Antibacterial activity against Escherichia coli ATCC 25922 at 400 ug/disc after 18 hrs by disc diffusion method; format: functional, organism-based; procedure, shortened: as §1
[7] = tested on: Staphylococcus aureus; assay: Antibacterial activity against methicillin-resistant Staphylococcus aureus clinical isolate 357/09 after 18 hrs by twofold serial agar dilution technique; format: functional; conditions: clinical isolate 357/09, 18 h; procedure, shortened: as §2
[8] = tested on: Candida albicans; assay: Antifungal activity against Candida albicans ATCC 90028 at 400 ug/disc after 18 hrs by disc diffusion method; format: functional, organism-based; procedure, shortened: as §3
[9] = tested on: Pseudomonas aeruginosa; assay: Antibacterial activity against Pseudomonas aeruginosa NCTC 6749 at 400 ug/disc after 18 hrs by disc diffusion method; format: functional, organism-based; procedure, shortened: as §1
[10] = tested on: Staphylococcus aureus; assay: Antibacterial activity against Staphylococcus aureus ATCC 6538 after 18 hrs by twofold serial agar dilution technique; format: functional; conditions: ATCC 6538, 18 h
Procedure, shortened: (§4)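 Twofold serial agar dilution on Mueller–Hinton II agar, following CLSI guidelines. Compounds were dissolved in methanol or DMSO and tested at final agar concentrations of 3.125–400 µg/mL. Final inoculum was 10^4 CFU/mL.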

[11] = tested on: Staphylococcus aureus; assay: Antibacterial activity against methicillin-resistant Staphylococcus aureus clinical isolate 277/08 after 18 hrs by twofold serial agar dilution technique; format: functional; conditions: clinical isolate 277/08, 18 h; procedure, shortened: as §2
[12] = tested on: Staphylococcus epidermidis; assay: Antibacterial activity against methicillin-resistant Staphylococcus epidermidis clinical isolate 311/08 after 18 hrs by twofold serial agar dilution technique; format: functional; conditions: clinical isolate 311/08, 18 h; procedure, shortened: as §2
[13] = tested on: Escherichia coli; assay: Antibacterial activity against Escherichia coli ATCC 10538 at 400 ug/disc after 18 hrs by disc diffusion method; format: functional, organism-based; procedure, shortened: as §1
[14] = tested on: Staphylococcus aureus; assay: Antibacterial activity against methicillin-susceptible Staphylococcus aureus clinical isolate 367/09 after 18 hrs by twofold serial agar dilution technique; format: functional; conditions: clinical isolate 367/09, 18 h; procedure, shortened: as §2
[15] = tested on: Staphylococcus aureus; assay: Antibacterial activity against methicillin-resistant Staphylococcus aureus clinical isolate 325/09 after 18 hrs by twofold serial agar dilution technique; format: functional; conditions: clinical isolate 325/09, 18 h; procedure, shortened: as §2
[16] = tested on: Staphylococcus epidermidis; assay: Antibacterial activity against methicillin-resistant Staphylococcus epidermidis clinical isolate 316/08 after 18 hrs by twofold serial agar dilution technique; format: functional; conditions: clinical isolate 316/08, 18 h; procedure, shortened: as §2
[17] = tested on: Bordetella bronchiseptica; assay: Antibacterial activity against Bordetella bronchiseptica ATCC 4617 at 400 ug/disc after 18 hrs by disc diffusion method; format: functional, organism-based; procedure, shortened: as §1
[18] = tested on: Enterococcus hirae; assay: Antibacterial activity against Enterococcus hirae ATCC 10541 at 400 ug/disc after 18 hrs by disc diffusion method; format: functional; conditions: for zone of inhibition at 400 µg/disc: ATCC 10541, 18 h, read-out: DIZ; procedure, shortened: as §1
[19] = tested on: Pseudomonas aeruginosa; assay: Antibacterial activity against Pseudomonas aeruginosa ATCC 15442 at 400 ug/disc after 18 hrs by disc diffusion method; format: functional, organism-based; procedure, shortened: as §1
[20] = tested on: Staphylococcus epidermidis; assay: Antibacterial activity against methicillin-resistant Staphylococcus epidermidis clinical isolate 317/08 after 18 hrs by twofold serial agar dilution technique; format: functional; conditions: clinical isolate 317/08, 18 h; procedure, shortened: as §2
[21] = tested on: Staphylococcus aureus; assay: Antibacterial activity against Staphylococcus aureus ATCC 29213 after 18 hrs by twofold serial agar dilution technique; format: functional; conditions: ATCC 29213, 18 h; procedure, shortened: as §4
[22] = tested on: Staphylococcus aureus; assay: Antibacterial activity against methicillin-susceptible Staphylococcus aureus clinical isolate 261/08 after 18 hrs by twofold serial agar dilution technique; format: functional; conditions: clinical isolate 261/08, 18 h; procedure, shortened: as §2
[23] = tested on: Micrococcus luteus; assay: Antibacterial activity against Micrococcus luteus ATCC 9341 at 400 ug/disc after 18 hrs by disc diffusion method; format: functional; conditions: ATCC 9341, 18 h, read-out: DIZ; procedure, shortened: as §1
[24] = tested on: Escherichia coli; assay: Antibacterial activity against Escherichia coli NCTC 8196 at 400 ug/disc after 18 hrs by disc diffusion method; format: functional, organism-based; procedure, shortened: as §1
[25] = tested on: Staphylococcus aureus; assay: Antibacterial activity against methicillin-susceptible Staphylococcus aureus clinical isolate 339/09 after 18 hrs by twofold serial agar dilution technique; format: functional; conditions: clinical isolate 339/09, 18 h; procedure, shortened: as §2
[26] = tested on: Micrococcus luteus; assay: Antibacterial activity against Micrococcus luteus ATCC 10240 at 400 ug/disc after 18 hrs by disc diffusion method; format: functional; conditions: ATCC 10240, 18 h, read-out: DIZ; procedure, shortened: as §1
[27] = tested on: Staphylococcus epidermidis; assay: Antibacterial activity against methicillin-resistant Staphylococcus epidermidis clinical isolate 318/08 after 18 hrs by twofold serial agar dilution technique; format: functional; conditions: clinical isolate 318/08, 18 h; procedure, shortened: as §2
[28] = tested on: Staphylococcus epidermidis; assay: Antibacterial activity against methicillin-resistant Staphylococcus epidermidis clinical isolate 377/09 after 18 hrs by twofold serial agar dilution technique; format: functional; conditions: clinical isolate 377/09, 18 h; procedure, shortened: as §2
[29] = tested on: Bacillus subtilis; assay: Antibacterial activity against Bacillus subtilis ATCC 6633 after 18 hrs by twofold serial agar dilution technique; format: functional; conditions: ATCC 6633, 18 h
[30] = tested on: Staphylococcus aureus; assay: Antibacterial activity against methicillin-susceptible Staphylococcus aureus clinical isolate 372/09 after 18 hrs by twofold serial agar dilution technique; format: functional; conditions: clinical isolate 372/09, 18 h; procedure, shortened: as §2
[31] = tested on: Staphylococcus epidermidis; assay: Antibacterial activity against methicillin-resistant Staphylococcus epidermidis clinical isolate 315/08 after 18 hrs by twofold serial agar dilution technique; format: functional; conditions: clinical isolate 315/08, 18 h; procedure, shortened: as §2
[32] = tested on: Proteus vulgaris; assay: Antibacterial activity against Proteus vulgaris NCTC 4635 at 400 ug/disc after 18 hrs by disc diffusion method; format: functional, organism-based; procedure, shortened: as §1
[33] = tested on: Micrococcus luteus; assay: Antibacterial activity against Micrococcus luteus ATCC 10240 after 18 hrs by twofold serial agar dilution technique; format: functional; conditions: ATCC 10240, 18 h
[34] = tested on: Staphylococcus aureus; assay: Antibacterial activity against Staphylococcus aureus NCTC 4163 after 18 hrs by twofold serial agar dilution technique; format: functional; conditions: NCTC 4163, 18 h; procedure, shortened: as §4
[35] = tested on: Staphylococcus epidermidis; assay: Antibacterial activity against methicillin-resistant Staphylococcus epidermidis clinical isolate 342/09 after 18 hrs by twofold serial agar dilution technique; format: functional; conditions: clinical isolate 342/09, 18 h; procedure, shortened: as §2
[36] = tested on: Staphylococcus epidermidis; assay: Antibacterial activity against methicillin-resistant Staphylococcus epidermidis clinical isolate 340/09 after 18 hrs by twofold serial agar dilution technique; format: functional; conditions: clinical isolate 340/09, 18 h; procedure, shortened: as §2

| Compound | zone of inhibition at 400 µg/disc [1] | MIC [2] | diameter of the inhibition zone (DIZ) [3] | MIC [4] | diameter of the inhibition zone (DIZ) [6] | MIC [7] | diameter of the inhibition zone (DIZ) [8] | diameter of the inhibition zone (DIZ) [9] | MIC [10] | MIC [11] | diameter of the inhibition zone (DIZ) [13] | MIC [14] | MIC [15] | diameter of the inhibition zone (DIZ) [17] | diameter of the inhibition zone (DIZ) [19] | MIC [21] | MIC [22] | zone of inhibition at 400 µg/disc [23] | diameter of the inhibition zone (DIZ) [24] | MIC [25] | further results |
| --- | --- | --- | --- | --- | --- | --- | --- | --- | --- | --- | --- | --- | --- | --- | --- | --- | --- | --- | --- | --- | --- |
| Fc1ccc(NC(=S)Nc2nc[nH]n2)cc1 | 22 mm | 50 µg/mL (≈ 211 µM) | inactive | 100 µg/mL (≈ 421 µM) | inactive | 50 µg/mL (≈ 211 µM) | inactive | inactive | 50 µg/mL (≈ 211 µM) | 50 µg/mL (≈ 211 µM) | inactive | 50 µg/mL (≈ 211 µM) | 50 µg/mL (≈ 211 µM) | inactive | inactive | 25 µg/mL (≈ 105 µM) | 50 µg/mL (≈ 211 µM) | 19 mm | inactive | 50 µg/mL (≈ 211 µM) | MIC [5]: 100 µg/mL (≈ 421 µM); MIC [12]: 50 µg/mL (≈ 211 µM); MIC [16]: 100 µg/mL (≈ 421 µM); zone of inhibition at 400 µg/disc [18]: 11 mm; MIC [20]: 50 µg/mL (≈ 211 µM); zone of inhibition at 400 µg/disc [26]: 23 mm; MIC [27]: 50 µg/mL (≈ 211 µM); MIC [28]: 50 µg/mL (≈ 211 µM); MIC [29]: 12.5 µg/mL (≈ 52.7 µM); MIC [30]: 50 µg/mL (≈ 211 µM); MIC [31]: 50 µg/mL (≈ 211 µM); diameter of the inhibition zone (DIZ) [32]: inactive; MIC [33]: 6.25 µg/mL (≈ 26.3 µM); MIC [34]: 50 µg/mL (≈ 211 µM); MIC [35]: 50 µg/mL (≈ 211 µM); MIC [36]: 50 µg/mL (≈ 211 µM) |
| Fc1ccccc1NC(=S)Nc1nc[nH]n1 | 20 mm | > 400 µg/mL | inactive | > 400 µg/mL | inactive | > 400 µg/mL | inactive | inactive | 200 µg/mL (≈ 843 µM) | > 400 µg/mL | inactive | > 400 µg/mL | > 400 µg/mL | inactive | inactive | 200 µg/mL (≈ 843 µM) | > 400 µg/mL | 24 mm | inactive | > 400 µg/mL | diameter of the inhibition zone (DIZ) [18]: inactive; zone of inhibition at 400 µg/disc [26]: 38 mm; MIC [29]: 100 µg/mL (≈ 421 µM); MIC [30]: > 400 µg/mL; diameter of the inhibition zone (DIZ) [32]: inactive; MIC [33]: 100 µg/mL (≈ 421 µM); MIC [34]: 200 µg/mL (≈ 843 µM) |
| Fc1cccc(NC(=S)Nc2nc[nH]n2)c1 | 32 mm | 25 µg/mL (≈ 105 µM) | inactive | 25 µg/mL (≈ 105 µM) | inactive | 25 µg/mL (≈ 105 µM) | inactive | inactive | 100 µg/mL (≈ 421 µM) | 12.5 µg/mL (≈ 52.7 µM) | inactive | 12.5 µg/mL (≈ 52.7 µM) | 12.5 µg/mL (≈ 52.7 µM) | inactive | inactive | 50 µg/mL (≈ 211 µM) | 25 µg/mL (≈ 105 µM) | 36 mm | inactive | 12.5 µg/mL (≈ 52.7 µM) | zone of inhibition at 400 µg/disc [18]: 16 mm; zone of inhibition at 400 µg/disc [26]: 40 mm; MIC [29]: 50 µg/mL (≈ 211 µM); MIC [30]: 25 µg/mL (≈ 105 µM); diameter of the inhibition zone (DIZ) [32]: inactive; MIC [33]: 50 µg/mL (≈ 211 µM); MIC [34]: 50 µg/mL (≈ 211 µM) |
